# High-throughput results from PubChem BioAssay.
# HUVEC prolif 384 = inhibitors of human endothelial cell proliferation; actives 1.1% (n = 86,000); AID 648; viability, % at 10 µM (by protocol); HUVEC proliferation, CellTiter-Glo luminescence, 72 h; active compounds read low;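 active = viability at or below 30%; inactive = viability above 30%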
# PTEN del growth = growth suppressors of cells with PTEN tumor suppressor deletion | viability, % at 10 µM | HCT116 PTEN-null viability, CellTiter-Glo, 60 h; active compounds read low | actives 1.2% (n = 140,000);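 active = viability at or below a set limit, 4 SD under the median of all tested compounds, cut at about 3.7% in these data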;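 note: PTEN knockout HCT116 line with beta catenin targeted HCT116 as companion control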
# H69AR inhibit = growth inhibitors of human H69AR lung tumor cells; H69AR lung tumor viability, ATP luminescence, 72 h; active compounds read low; viability, % at 10 µM; actives 6% (n = 85,000); AID 598;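 active = viability at or below 40%; inactive = viability above 40%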;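 note: multidrug resistant small cell line overexpressing MRP-1 efflux transporter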
# HCT116 bCat-KO = beta-catenin-lacking colon tumor cell growth suppression. HCT116 beta-catenin knockout viability, CellTiter-Glo, 60 h; active compounds read low. viability, % at 10 µM. AID 818. actives 1.5% (n = 140,000);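 active = viability at or under a set limit, the compound median less 4 SD, cut at about 6% in these data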
# Lung fibro prol = blocks proliferation of human lung fibroblasts; actives 1.1% (n = 85,000); LL 47 human lung fibroblast viability, ATP luminescence; active compounds read low; viability, % at 10 µM; AID 719;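 active = viability at or below 50% in the single dose screen; inactive = viability above 50%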;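 note: compound exposure lasted 72 h before the ATP readout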
#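 Test system: LL 47 human lung fibroblasts / Quantity: 1,150 cells in each well / Medium: IMEM growth medium with 15% fetal bovine serum / Incubation: 72 h compound exposure at 37 °C after overnight plating / Detection: CellTiter-Glo luminescence measuring cellular ATP / Read-out: % viability versus median cells-only luminescence / Benchmarks: cell-only wells, no compound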
# A number is an active result; i = inactive; nt = no result shown. This is one part of a sample in which hits are shown more often than they occur.
SMILES,HUVEC prolif 384,PTEN del growth,H69AR inhibit,HCT116 bCat-KO,Lung fibro prol
Cn1c(=O)cc(SCC(=O)NCc2ccco2)c2ccccc21,i,i,i,i,i
Cc1ccc(/C=N\NC(=O)c2cc([N+](=O)[O-])cc([N+](=O)[O-])c2)o1,nt,i,nt,i,nt
CCCCNCc1cc(Br)c(OCc2cccs2)c(OC)c1,nt,1.3,nt,1.4,nt
CC1CCN(S(=O)(=O)c2ccc(Cl)cc2)CC1,i,i,i,i,i
Cn1c(SCC(=O)N/N=C/c2ccc([N+](=O)[O-])s2)nnc1-c1ccc(Cl)cc1,nt,1.6,nt,1.9,nt
C=CCOc1c(Br)cc(/C=N/O)cc1OCC,nt,i,nt,i,nt
Cc1ccc2cccc(Oc3ncnc4scc(-c5ccc(Cl)cc5)c34)c2n1,nt,i,nt,i,nt
COc1ccc(NC(=S)NC(NC(=O)c2cccc(Cl)c2)C(Cl)(Cl)Cl)c([N+](=O)[O-])c1 (centres undefined),12.2,i,2.9,i,i
CCOC(=O)c1cc2sc(C)cc2n1CC(=O)NCc1ccc(F)cc1,i,i,30,i,i
Cc1ccc(S(=O)(=O)N2CCCCC2)cc1NC(=O)COC(=O)c1ccc2c(c1)OCO2,nt,i,nt,i,nt
CC(C)C(=O)N(c1cc2sc(=O)oc2c2ccccc12)S(=O)(=O)c1cccs1,i,i,22,i,i
Cc1ccccc1-c1cc2c(nn1)-c1ccccc1C2=O,3.2,i,17,3.4,14
COC(=O)c1cc(C(=O)OC)cc(-n2c(C)cc(C(=O)COC(=O)CNS(=O)(=O)c3ccc(C)cc3)c2C)c1,nt,i,nt,i,nt
CCCCOc1ncnc2c1[nH]c1ccc(OC)cc12,i,i,i,i,i
NC(=O)CNC(=O)[C@@H]1CC2(CC(c3ccccc3)=NO2)CN1C(=O)c1ccc(Br)cc1 (some centres undefined),nt,i,nt,i,nt
COc1cc(NC(C)C(=O)N2CC(C)OC(C)C2)cc(OC)c1 (centres undefined),i,i,i,i,i
COc1ccc(C(=O)/C=C/c2ccc(F)cc2)c(OC(=O)c2ccc([N+](=O)[O-])cc2)c1,nt,3.3,nt,i,nt
OCC[C@@H]1C[C@@H](O)[C@H](O)[C@]2(CCCCO2)O1,nt,i,nt,i,nt
CCCOC(=O)c1ccc(Nc2nc(C)cc(=O)[nH]2)cc1,i,i,17.1,i,i
CCOc1ccccc1C(=O)Nc1ccc2nc(N3CCN(c4ncccn4)CC3)cc(C)c2c1,6.2,nt,0.5,nt,i
Cc1cc(CN2CCN(CCC#N)CC2)c(O)c(C2(C)CCCCC2)c1,i,i,38,i,i
CCN(CC)c1ccc(NC(=O)c2ccccc2F)cc1,i,i,25.6,i,i
CCOc1cccc(/C=N/Nc2ccc(S(=O)(=O)N(CC)CC)cn2)c1O,nt,2.8,nt,3.8,nt
CSc1nncc(=O)[nH]1,i,i,i,i,3.6
FC(F)(F)c1cc(-c2ccco2)nc(NCc2cccnc2)n1,i,i,29.3,i,i
SMILES,HUVEC prolif 384,PTEN del growth,H69AR inhibit,HCT116 bCat-KO,Lung fibro prol
CC1=C(OC(=O)c2ccccc2)C(C)(C)C(c2ccc(Br)cc2)OC1=O (centres undefined),i,i,i,i,i
Cc1[nH]nc2c1C(c1ccoc1)C(C#N)=C(N)O2 (centres undefined),i,i,i,i,i
CC(=O)c1c(C)[nH]c(C(=O)OCC(=O)Nc2ccc(Cl)cc2[N+](=O)[O-])c1C,nt,i,nt,i,nt
COc1cccc(N/C(SC)=C(/C#N)C(N)=O)c1,i,i,28.1,i,i
O=[N+]([O-])/C=C/c1cn(Cc2ccccc2)c2ccccc12,nt,1.1,nt,1.6,nt
Cc1noc(NS(=O)(=O)c2ccc(NC(=O)C34CC5CC(C3)CC(n3cnc(Br)n3)(C5)C4)cc2)c1C,nt,i,nt,i,nt
CC(C)c1ccc2c(c1)C1(NN=C(c3ccccc3)S1)C(=O)N2 (centres undefined),3.4,i,18,4.5,43
Cc1ccc(Cl)cc1N1CCN(C(=O)Cc2c(C(=O)O)[nH]c3ccccc23)CC1,i,i,i,i,i
COc1cc2c(cc1OC)C(c1ccccc1)N(C(=O)CCl)CC2 (centres undefined),nt,2.0,nt,1.9,nt
O=C(c1cncc(Br)c1)N1CCCc2ccccc21,i,i,i,i,i
CCOC(=O)c1ccc(N=C2C(=S)N(c3ccc(C(=O)OCC)cc3)C(=N)N2/N=C/c2ccccc2)cc1,i,i,0.9,i,i
